One assay deals with MCF7. Kind of assay: Antiproliferative activity against human MCF7 cells after 48 hrs by Sulforhodamine B assay. In kind it is functional, cell-based. Particulars: MCF7, 48 h. The procedure, abridged: (§1)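 Cancer lines from the National Cancer Institute (murine leukemic EL4, human breast MCF7, human prostate PC3), in a standard high-flux screening format. Cells incubated with compound at several concentrations, 37 °C for 48 h. Trichloroacetic acid fixation, sulforhodamine B staining, absorbance read at 490 nm. IC50 reported as mean SD of three experiments.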
(Sulforhodamine B stains cellular protein and so reports cell mass.)

Assay [1] can be described thus: Antiproliferative activity against human PC3 cells after 48 hrs by Sulforhodamine B assay. The class given is functional, cell-based. Particulars: PC-3, 48 h. The procedure, abridged: as §1
The nature of assay [2]: Antiproliferative activity against mouse McCoy cells after 48 hrs by Sulforhodamine B assay. The class given is cell-based.
The next assay concerns EL4. Kind of assay: Antiproliferative activity against mouse EL4 cells after 48 hrs by Sulforhodamine B assay. The class given is functional, cell-based. Particulars: EL4, 48 h. The procedure, abridged: as §1
Assay [3] can be described thus: Antiproliferative activity against mouse NIH/3T3 cells after 48 hrs by Sulforhodamine B assay. In kind it is cell-based. The note with it: NIH3T3, 48 h.
A short description of assay [4]: Antiproliferative activity against human MCF10A cells after 48 hrs by Sulforhodamine B assay. Particulars: MCF-10A. The class given is cell-based.

Molecules are shown by their SMILES.

By IC50 is commonly meant the midpoint of a concentration-inhibition curve.

For the compound `CC(C)(C)OC(=O)CC[C@@H]1N=C2C[C@@H]3C[C@@H](C3(C)C)[C@]2(C)OC1=O`, the IC50 with MCF7 was 40 µM; in assay [1] it was 42 µM; in assay [2], above 1000 µM; in the assay on EL4 it was 36 µM; in assay [3], above 1000 µM; in assay [4], above 1000 µM.

`CC1(C)N=C2C[C@H]3C[C@H](C3(C)C)[C@@]2(C)OC1=O`: the IC50 was 162 µM in the assay with MCF7; 166 µM in assay [1]; above 2000 µM in assay [2]; 149 µM in the assay with EL4; above 2000 µM in assay [3]; above 2000 µM in assay [4].

On to `CC(C)(C)OC(=O)NCCCC[C@@H]1N=C2C[C@@H]3C[C@@H](C3(C)C)[C@]2(C)OC1=O`, for which the IC50 in the assay with MCF7 is 17 µM; in assay [1], 18 µM; in assay [2], above 800 µM; in the assay with EL4, 15 µM; in assay [3], above 800 µM; in assay [4], above 800 µM.

With `C[C@@]12CCCC[C@H]1CC[C@@H]1OC(=O)[C@H](Cc3c[nH]c4ccccc34)N=C12`, the concentration for half-maximal inhibition (IC50) is 77 µM with MCF7; 83 µM in assay [1]; above 1500 µM in assay [2]; 71 µM in the assay on EL4; above 1500 µM in assay [3]; above 1500 µM in assay [4].

Regarding `CC(C)(C)OC(=O)NCCC[C@@H]1N=C2C[C@@H]3C[C@@H](C3(C)C)[C@]2(C)OC1=O`, the IC50 is 6.3 µM with MCF7; 6.6 µM in assay [1]; above 1200 µM in assay [2]; 4.1 µM in the assay with EL4; above 1200 µM in assay [3]; above 1200 µM in assay [4].

In turn, `CC1(C)[C@H]2CC[C@]1(C)[C@H]1OC(=O)[C@H](Cc3ccccc3)N=C21` had a concentration for half-maximal inhibition (IC50) in assay [1] of 160 µM.

Turning to `CC(C)(C)OC(=O)n1cnc(C[C@H]2N=C3C[C@H]4C[C@H](C4(C)C)[C@@]3(C)OC2=O)c1`, the IC50 is 142 µM in the assay on MCF7; 147 µM in assay [1]; above 1300 µM in assay [2]; 139 µM with EL4; above 1300 µM in assay [3]; above 1300 µM in assay [4].

`C[C@@]12CCCC[C@H]1CC[C@@H]1OC(=O)CN=C12`: the IC50 in the assay on MCF7 is 11 µM; in assay [1], 13 µM; in assay [2], above 2000 µM; with EL4, 7.7 µM; in assay [3], above 2000 µM; in assay [4], above 2000 µM.

On to `C[C@H]1N=C2C[C@H]3C[C@H](C3(C)C)[C@@]2(C)OC1=O`, for which the IC50 in the assay on MCF7 is 38 µM; in assay [1], 42 µM; in assay [2], above 1800 µM; in the assay with EL4, 27 µM; in assay [3], above 1800 µM; in assay [4] it was above 1800 µM.

Turning to `CC1(C)[C@@H]2CC3=N[C@@H](CCC(=O)O)C(=O)O[C@@]3(C)[C@H]1C2`, the IC50 in the assay with MCF7 was 38 µM; in assay [1], 42 µM; in assay [2] it was above 1200 µM; with EL4 it was 36 µM; in assay [3], above 1200 µM; in assay [4], above 1200 µM.

On to `CC(C)(C)OC(=O)NCCC[C@H]1N=C2C[C@H]3C[C@H](C3(C)C)[C@@]2(C)OC1=O`, for which the IC50 was 56 µM with MCF7; 60 µM in assay [1]; above 1500 µM in assay [2]; 48 µM with EL4; above 1500 µM in assay [3]; above 1500 µM in assay [4].

Turning to `C[C@H]1N=C2[C@H](CC[C@@H]3CCCC[C@@]23C)OC1=O`, the IC50 in the assay with MCF7 is 57 µM; in assay [1], 57 µM; in assay [2], above 2000 µM; with EL4, 53 µM; in assay [3], above 2000 µM; in assay [4] it was above 2000 µM.

Turning to `O=C1O[C@H]2CCc3ccccc3C2=N[C@H]1Cc1ccccc1`, the IC50 in the assay on MCF7 is 41 µM; in assay [1] it was 45 µM; in assay [2], above 1000 µM; with EL4, 39 µM; in assay [3] it was above 1000 µM; in assay [4], above 1000 µM.

Turning to `CC1(C)[C@H]2CC3=N[C@H](CCC(=O)O)C(=O)O[C@]3(C)[C@@H]1C2`, the IC50 in the assay on MCF7 is 34 µM; in assay [1], 38 µM; in assay [2], above 1200 µM; with EL4 it was 30 µM; in assay [3] it was above 1200 µM; in assay [4], above 1200 µM.

Regarding `CC(C)(C)OC(=O)NCCCC[C@H]1N=C2C[C@H]3C[C@H](C3(C)C)[C@@]2(C)OC1=O`, the 50% inhibitory concentration (IC50) is 15.3 µM in the assay with MCF7; 15.9 µM in assay [1]; above 1300 µM in assay [2]; 14.5 µM in the assay on EL4; above 1300 µM in assay [3]; above 1300 µM in assay [4].

In the case of `CC1(C)[C@@H]2CC3=NCC(=O)O[C@@]3(C)[C@H]1C2`, the IC50 with MCF7 is 22 µM; in assay [1], 43 µM; in assay [2], above 900 µM; in the assay with EL4 it was 19 µM; in assay [3] it was above 900 µM; in assay [4], above 900 µM.

Take `C[C@@H]1N=C2C[C@@H]3C[C@@H](C3(C)C)[C@]2(C)OC1=O`: the IC50 in the assay on MCF7 was 154 µM; in assay [1] it was 149 µM; in assay [2], above 2000 µM; in the assay with EL4 it was 145 µM; in assay [3] it was above 2000 µM; in assay [4], above 2000 µM.

As for `CC1(C)[C@H]2CC3=NCC(=O)O[C@]3(C)[C@@H]1C2`, the IC50 is above 300 µM in the assay with MCF7; above 300 µM in assay [1]; above 2000 µM in assay [2]; above 300 µM with EL4; above 2000 µM in assay [3]; above 2000 µM in assay [4].

Turning to `CC1(C)[C@@H]2CC3=N[C@@H](Cc4ccccc4)C(=O)O[C@@]3(C)[C@H]1C2`, the IC50 with MCF7 is above 300 µM; in assay [1], above 300 µM; in assay [2], above 1000 µM; in the assay on EL4, above 300 µM; in assay [3] it was above 1000 µM; in assay [4], above 1000 µM.

Consider `CC1(C)[C@H]2CC3=N[C@H](Cc4ccccc4)C(=O)O[C@]3(C)[C@@H]1C2`, for which the IC50 was 8.4 µM in the assay on MCF7; 9.4 µM in assay [1]; above 1500 µM in assay [2]; 7.7 µM in the assay on EL4; above 1500 µM in assay [3]; above 1500 µM in assay [4].

For the compound `O=C1O[C@H]2CCc3ccccc3C2=N[C@H]1Cc1c[nH]c2ccccc12`, the IC50 is 39 µM with MCF7; 39 µM in assay [1]; above 1000 µM in assay [2]; 36 µM in the assay on EL4; above 1000 µM in assay [3]; above 1000 µM in assay [4].

Turning to `C[C@@]12CCCC[C@H]1CC[C@@H]1OC(=O)[C@H](Cc3ccccc3)N=C12`, the concentration for half-maximal inhibition (IC50) in the assay with MCF7 is 53 µM; in assay [1] it was 51 µM; in assay [2], above 1700 µM; in the assay with EL4, 50 µM; in assay [3] it was above 1700 µM; in assay [4], above 1700 µM.

Regarding `CC1(C)[C@H]2CC[C@]1(C)[C@H]1OC(=O)CN=C21`, the concentration for half-maximal inhibition (IC50) is 135 µM with MCF7; 145 µM in assay [1]; above 900 µM in assay [2]; 82 µM in the assay on EL4; above 900 µM in assay [3]; above 900 µM in assay [4].

As for `C[C@@]12CCCC[C@H]1CC=C(O)C2=O`, the IC50 is 119 µM in the assay with MCF7; 119 µM in assay [1]; above 2000 µM in assay [2]; 114 µM in the assay with EL4; above 2000 µM in assay [3]; above 2000 µM in assay [4].

Consider `CC(C)(C)OC(=O)CC[C@H]1N=C2C[C@H]3C[C@H](C3(C)C)[C@@]2(C)OC1=O`, for which the IC50 with MCF7 is 54 µM; in assay [1], 55 µM; in assay [2] it was above 1200 µM; with EL4, 51 µM; in assay [3], above 1200 µM; in assay [4], above 1200 µM.

As for `C[C@@]12CCCC[C@H]1CC[C@@H]1OC(=O)[C@@H](Cc3ccccc3)N=C12`, the IC50 with MCF7 was 12 µM; in assay [1] it was 12 µM; in assay [2], above 1200 µM; in the assay with EL4, 12 µM; in assay [3], above 1200 µM; in assay [4], above 1200 µM.

As to `O=C1O[C@@H]2CCc3ccccc3C2=N[C@H]1Cc1ccccc1`, the 50% inhibitory concentration (IC50) in the assay with MCF7 is 27 µM; in assay [1] it was 30 µM; in assay [2], above 1000 µM; with EL4 it was 24 µM; in assay [3], above 1000 µM; in assay [4], above 1000 µM.

In the case of `O=C1O[C@@H]2CCc3ccccc3C2=N[C@H]1Cc1c[nH]c2ccccc12`, the IC50 was 25 µM with MCF7; 26 µM in assay [1]; above 1000 µM in assay [2]; 22 µM in the assay on EL4; above 1000 µM in assay [3]; above 1000 µM in assay [4].
